# Assay results from different studies.
# Lines come from different studies, so protocols differ.
# Target: cGMP-dependent protein kinase 1 (PRKG1, Homo sapiens, UniProt Q13976)
# Residues used in one study (Q13976 1-671): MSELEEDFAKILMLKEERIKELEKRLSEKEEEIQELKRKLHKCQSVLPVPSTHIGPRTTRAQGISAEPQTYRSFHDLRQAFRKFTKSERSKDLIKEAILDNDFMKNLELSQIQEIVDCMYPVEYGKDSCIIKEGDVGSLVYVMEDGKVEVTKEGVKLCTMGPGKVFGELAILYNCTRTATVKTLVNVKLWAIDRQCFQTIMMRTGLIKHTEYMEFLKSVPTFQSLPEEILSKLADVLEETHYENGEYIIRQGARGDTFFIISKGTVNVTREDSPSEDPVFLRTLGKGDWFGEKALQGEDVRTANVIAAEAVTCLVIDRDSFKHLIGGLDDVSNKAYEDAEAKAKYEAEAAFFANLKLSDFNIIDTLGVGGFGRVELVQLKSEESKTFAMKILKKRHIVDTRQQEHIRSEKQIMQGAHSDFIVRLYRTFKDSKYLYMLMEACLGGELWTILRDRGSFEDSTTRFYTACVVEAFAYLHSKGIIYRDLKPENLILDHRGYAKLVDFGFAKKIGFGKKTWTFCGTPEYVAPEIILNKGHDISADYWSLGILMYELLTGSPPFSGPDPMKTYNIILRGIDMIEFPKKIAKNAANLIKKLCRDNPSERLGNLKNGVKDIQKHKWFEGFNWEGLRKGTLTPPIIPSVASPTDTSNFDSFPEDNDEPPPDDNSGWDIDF
SMILES,effect on,mode,method,tested at,endpoint,value
Cc1cc(NC(=O)c2cccc3cc(-c4cccc5[nH]nc(N)c45)ccc23)ccc1F,enzyme activity,inhibitor,,0.1 µM,activity vs control,122%
CCCOc1ccc(OC)c(F)c1C(=O)c1ccc(C(=O)N[C@@H]2CNC[C@H]2NC(=O)c2ccc3[nH]ncc3c2)cc1,enzyme activity,inhibitor,,0.1 µM,remaining activity,15%
CN1CC(Oc2cnc(C#N)cc2-c2ccn3nc(NC(=O)C4CC4)cc3c2)C1,enzyme activity,inhibitor,,1 µM,inhibition,2%
Cn1cnc(Br)c1C1=CN(c2ncnc3[nH]cnc23)CCS1,enzyme activity,inhibitor,radiometric,50 nM,inhibition,72.1%
Cc1ccc(NC(=O)c2ccc(C)c(C(F)(F)F)c2)cc1C#Cc1nn(C2CCC(O)CC2)c2ncnc(N)c12 (centres unmarked),cell-free assay,,,10 µM,remaining signal,118%
CN(C)c1ncnc(-c2ccc3nc(Nc4cc(CN5CCN(C(=O)CC(F)(F)F)CC5)ccn4)[nH]c3c2)c1Cl,cell-free assay,,competition with immobilised ligand,1 µM,remaining binding,94%
CC(C)(C)c1nc(-c2cccc(NS(=O)(=O)c3c(F)cccc3F)c2F)c(-c2ccnc(N)n2)s1,enzyme activity,inhibitor,radiometric,1 µM,remaining activity,96%
Cc1ccc(C(=O)NCc2ccsc2)cc1C#Cc1cn(C(C)C)c2ncnc(N)c12,enzyme activity,inhibitor,,1 µM,activity vs control,87%
CS(=O)(=O)N1CCCC(NC(=O)[C@H](CCC2CCCCC2)NC(=O)c2ccc(CNC(=O)c3cnc4ccccn34)cc2)C1 (some centres unmarked),cell-free assay,,competition with immobilised ligand,0.1 µM,remaining binding,100%
CC/C(=N\NC(=O)NCc1cccc(O)c1)c1ccc(O)c(C)c1O,enzyme activity,inhibitor,,0.1 µM,inhibition,55.7%
Nc1ncnc2occ(-c3ccc(NC(=O)Nc4cc(C(F)(F)F)ccc4F)cc3)c12,cell-free assay,inhibitor,,20 µM,remaining signal,87%
c1ccc(N2CCN(Cc3nc4ccccc4[nH]3)CC2)nc1,binding,,competition with immobilised ligand,1 µM,remaining binding,100%
COc1cc2ncnc(Nc3ccc(Oc4ccccc4)cc3C)c2cc1OC,enzyme activity,inhibitor,,1 µM,inhibition,1%
CNC(=O)Nc1ccc2c(c1)CC[C@@]21OC(=O)N(CC(=O)N(Cc2ccc(F)cc2)[C@@H](C)C(F)(F)F)C1=O,cell-free assay,,competition with immobilised ligand,1 µM,remaining binding,100%
CNC(=O)c1cc(Oc2ccc(NC(=O)Nc3ccc(Cl)c(C(F)(F)F)c3)cc2)ccn1,enzyme activity,inhibitor,,10 µM,inhibition,-2%
C[C@H](c1ccc(F)cc1)N(Cc1cccc(C(=O)O)c1)C(=O)c1cnc2ccccc2c1,cell-free assay,,competition with immobilised ligand,1 µM,remaining binding,100%
CC(C)c1ccc(NC(=O)c2cccs2)c(-c2nc3ccccc3[nH]c2=O)c1,enzyme activity,inhibitor,,1 µM,activity vs control,123%
